# Activity calls are given as the source filed them.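 The calls were made as follows, unless noted: active = viability at or below 10% of carrier control in both of two separate runs; inconclusive = viability at or below 10% in only one of the two runs; inactive = the rest.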
# Legend:
# [1] = reducers of endogenous Her2 protein level, primary screen, SKBR3 breast tumor cells, AlphaScreen, ATP viability (AID 461;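 active = Her2 level under about 52% in both replicate screens, with viability over 70% of control, limit read from the data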;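 as to Her2 level: lower value means less Her2 protein in the cells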;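 as to viability: percent of carrier control wells set as 100% viability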); settings: 18-24 h, measured here: SKBR3 viability, ATP luminescence, at 10 µM
# [2] = biological target: Receptor tyrosine-protein kinase erbB-2 (Homo sapiens) (UniProt P04626); experiment: as above; settings: 18-24 h, at 10 µM, stronger effect = lower value
# Chain of Receptor tyrosine-protein kinase erbB-2 (Homo sapiens) (P04626 whole entry, looked up): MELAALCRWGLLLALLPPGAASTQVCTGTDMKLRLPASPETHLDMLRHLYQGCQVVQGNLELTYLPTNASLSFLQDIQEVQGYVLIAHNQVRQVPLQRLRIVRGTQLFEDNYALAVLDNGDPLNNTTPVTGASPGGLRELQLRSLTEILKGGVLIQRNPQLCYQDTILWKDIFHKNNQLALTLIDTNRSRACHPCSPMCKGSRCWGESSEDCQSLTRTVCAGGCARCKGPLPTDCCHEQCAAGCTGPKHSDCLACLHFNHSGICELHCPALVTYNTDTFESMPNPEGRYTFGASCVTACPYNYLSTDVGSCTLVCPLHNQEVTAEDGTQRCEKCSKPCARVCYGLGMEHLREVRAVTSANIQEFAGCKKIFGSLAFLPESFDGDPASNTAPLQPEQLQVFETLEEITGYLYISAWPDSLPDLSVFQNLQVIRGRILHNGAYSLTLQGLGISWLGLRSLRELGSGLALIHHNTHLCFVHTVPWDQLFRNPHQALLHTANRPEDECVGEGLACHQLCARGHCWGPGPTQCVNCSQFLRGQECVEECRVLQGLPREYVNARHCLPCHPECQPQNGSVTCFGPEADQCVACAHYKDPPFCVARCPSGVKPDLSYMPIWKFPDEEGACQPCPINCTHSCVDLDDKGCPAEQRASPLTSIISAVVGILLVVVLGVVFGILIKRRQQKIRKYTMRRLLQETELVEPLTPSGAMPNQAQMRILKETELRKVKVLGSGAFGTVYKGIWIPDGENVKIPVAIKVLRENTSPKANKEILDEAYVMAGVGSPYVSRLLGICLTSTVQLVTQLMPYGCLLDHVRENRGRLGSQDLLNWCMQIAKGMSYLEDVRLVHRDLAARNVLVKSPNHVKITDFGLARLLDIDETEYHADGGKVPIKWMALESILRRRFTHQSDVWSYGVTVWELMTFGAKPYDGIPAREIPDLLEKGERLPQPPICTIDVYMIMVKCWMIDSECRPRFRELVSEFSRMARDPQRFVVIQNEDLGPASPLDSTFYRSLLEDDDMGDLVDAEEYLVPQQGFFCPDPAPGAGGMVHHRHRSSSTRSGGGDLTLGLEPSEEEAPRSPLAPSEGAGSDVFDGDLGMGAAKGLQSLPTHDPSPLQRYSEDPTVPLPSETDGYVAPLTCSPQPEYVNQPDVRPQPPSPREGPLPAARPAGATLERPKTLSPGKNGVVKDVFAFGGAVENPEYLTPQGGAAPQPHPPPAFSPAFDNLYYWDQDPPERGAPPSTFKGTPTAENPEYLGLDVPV
# [3] = SK-BR-3 cell growth inhibitors, pilot screen, 24 h, human (AID 572); settings: SK-BR-3 viability, CellTiter-Glo luminescence, at 10 µM, stronger effect = lower value;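 also: compound exposure lasted between 18 and 24 h rather than exactly 24 h; 100% = carrier-treated control wells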
# [4] = HUVEC growth inhibition – cell-based, human, primary screen (AID 575;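 active = viability at or below 30% in both replicate assays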;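 also: 100% = median of untreated cell wells with 0.1% DMSO on each plate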); settings: HUVEC proliferation, CellTiter-Glo luminescence, 72 h; at 10 µM; stronger effect = lower value
# Outline: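 material = primary HUVEC, no more than 12 passages | input = 1250 cells per well | controls = vehicle and MePR control wells | measured by = CTG luminescence | times = 72 h compound incubation | format = collagen-coated 384-well format | read-out = % viability vs DMSO wells | doses = single 10 µM dose, 0.1% DMSO, from 5x medium stock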
# [5] = growth inhibitors of H69AR lung tumor, primary screen, human, duplicate replicates (AID 580;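 active = viability at or under a set limit in both replicates, limit being median viability minus 3 SD, cut at about 48% in these data, passing the limit was not always enough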;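 also: 100% = mean luminescence of untreated wells and 0% = no signal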); settings: H69AR lung tumor cells viability, ATP luminescence, 72 h; at 10 µM; stronger effect = lower value
# [6] = reversal of MRP1-mediated doxorubicin resistance, pilot screen, H69AR cells, doxorubicin co-treatment (AID 601;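 active = viability loss from added drug above about 55%, and viability with drug at most 40%, in both replicates, limit read from the data, passing the limit was not always enough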); settings: CellTiter-Glo, 72 h, at 10 µM; for differential viability (reversal): stronger effect = higher value
# [7] = 384-well plate pilot, post-Golgi transport modulator project, inhibition of yeast transport mutant growth (AID 636; in the data active = inhibition above about 31%); settings: absorbance 615 nm, about 18 h, stronger effect = higher value
# [8] = growth suppression of yeast trafficking mutant, preliminary HTS, modulators of trafficking downstream of Golgi apparatus project, 1536-format plate, OD 615 nm (AID 637; in the data active = inhibition above about 30%); settings: yeast transport mutant growth, absorbance 615 nm, 18 h; stronger effect = higher value
# [9] = H69AR cells + 2 uM doxorubicin, measured here: viability with 2 uM doxorubicin, stronger effect = lower value
# [10] = H69AR cells, compound alone cytotoxicity
Structure (SMILES),viability [1] [%],Her2 level [2],viability [3],viability [4],viability [5],differential viability (reversal) ([6]; H69AR cells + 2 uM doxorubicin),"viability [6, 9] [%]","viability [6, 10] [%]",inhibition [7],inhibition [8]
COc1ccc(N=c2scc(-c3ccc(S(=O)(=O)N4CCOCC4)cc3)n2CCCO)cc1,85.5,80.5% (inactive),85.5% (inactive),96.4% (inactive),72.8% (inactive),37.2% (inactive),35.6,72.8,1.67% (inactive),-8.5% (inactive)
N#Cc1c(NC(=O)c2ccc(Br)o2)n(-c2ccccc2)c2nc3ccccc3nc12,86.5,77% (inactive),86.5% (inactive),71.1% (inactive),85.2% (inactive),-0.255% (inactive),85.5,85.2,-5.73% (inactive),2.46% (inactive)
CC1CCC(C(=O)NC(C(=O)NCCN2CCC(C)CC2)C(C)C)CC1 (stereo not given),126,107% (inactive),126% (inactive),87.6% (inactive),81.3% (inactive),-6.62% (inactive),87.9,81.3,-1.04% (inactive),13.9% (inactive)
Cc1nn(-c2ccc(F)cc2)c2nc(N)c(C#N)c(-c3cccs3)c12,80.5,75.5% (inactive),80.5% (inactive),85.4% (inactive),86.2% (inactive),4.98% (inactive),81.3,86.2,-0.79% (inactive),3.44% (inactive)
Cc1c(NC(=O)C(C)OC(=O)C(NC(=O)c2ccco2)C(C)C)c(=O)n(-c2ccccc2)n1C (stereo not given),91,91.5% (inactive),91% (inactive),90.9% (inactive),91.5% (inactive),5.67% (inactive),85.8,91.5,-6.89% (inactive),-5.5% (inactive)
COc1cc(C(=O)N2CCC(NC(=O)C(Cc3ccc(C)cc3)NC(C)=O)CC2)cc(OC)c1OC (stereo not given),92,86% (inactive),92% (inactive),97.8% (inactive),98% (inactive),7.71% (inactive),90.3,98,-2.84% (inactive),0.16% (inactive)
COc1ccc(-c2cc3nc(C)c(CCC(=O)NCc4ccco4)c(C)n3n2)c(OC)c1,103,91% (inactive),103% (inactive),92.1% (inactive),85.8% (inactive),-2.58% (inactive),88.4,85.8,0.53% (inactive),6.91% (inactive)
CCOC(=O)N1CCN(S(=O)(=O)c2ccc(OCC)c(C)c2)CC1,110,88.5% (inactive),110% (inactive),88.9% (inactive),103% (inactive),17.6% (inactive),85.5,103,-1.95% (inactive),-3.17% (inactive)
COc1ccc2[nH]c(=O)c(CN(Cc3cccs3)S(=O)(=O)c3cccc4nsnc34)cc2c1,96.5,80% (inactive),96.5% (inactive),59.2% (inactive),5.33% (active),-0.125% (inactive),5.45,5.33,-6.44% (inactive),1.43% (inactive)
CCOC(=O)c1ccc(CC2S/C(=C(\C#N)C(C)=O)NC2=O)cc1 (stereo not given),91.5,89.5% (inactive),91.5% (inactive),95.7% (inactive),89.6% (inactive),-4.15% (inactive),93.7,89.6,-6.53% (inactive),1.94% (inactive)
O=C(O)CCCC(=O)Nc1ccc(Br)cc1C(=O)O,95.5,90% (inactive),95.5% (inactive),93.8% (inactive),96.8% (inactive),14.4% (inactive),82.4,96.8,-0.53% (inactive),-0.16% (inactive)
CCOc1ccc(S(=O)(=O)NCC2CCCO2)c2cccnc12 (stereo not given),99,99.5% (inactive),99% (inactive),93.8% (inactive),93.6% (inactive),6.55% (inactive),87.1,93.6,0.13% (inactive),5.08% (inactive)
Cc1cc2cc(CN(CC3CCCO3)C(=O)c3cnccn3)c(=O)[nH]c2cc1C (stereo not given),75,130% (inactive),75% (inactive),89.9% (inactive),92.3% (inactive),6.07% (inactive),86.3,92.3,-0.8% (inactive),-4.59% (inactive)
Cc1nc(-c2cnn(-c3ccccc3)c2)c2cc(C)oc2n1,74.5,76% (inactive),74.5% (inactive),67.2% (inactive),90.7% (inactive),3.27% (inactive),87.4,90.7,-2.11% (inactive),3.28% (inactive)
O=C(NCc1cccs1)c1cc2c(s1)-c1ccccc1OC2,96,91.5% (inactive),96% (inactive),76.8% (inactive),94.8% (inactive),5.04% (inactive),89.7,94.8,-5.2% (inactive),3.77% (inactive)
O=C(O)c1cc2c([nH]c1=O)CCCC2,93.5,81.5% (inactive),93.5% (inactive),95% (inactive),88.8% (inactive),0.75% (inactive),88,88.8,-2.24% (inactive),-1.82% (inactive)

Structure (SMILES),viability [1] [%],Her2 level [2],viability [3],viability [4],viability [5],differential viability (reversal) ([6]; H69AR cells + 2 uM doxorubicin),"viability [6, 9] [%]","viability [6, 10] [%]",inhibition [7],inhibition [8]
CS(=O)(=O)N(Cc1nc2sc3c(c2c(=O)[nH]1)CCCC3)C1CCCCC1,91,112% (inactive),91% (inactive),77.9% (inactive),84% (inactive),1.24% (inactive),82.7,84,-4.8% (inactive),-0.49% (inactive)
CC1CCCCC1NC(=O)c1ccc(N2CCCC2=O)cc1 (stereo not given),112,106% (inactive),112% (inactive),111% (inactive),90.3% (inactive),7.01% (inactive),83.2,90.3,-2.21% (inactive),2.79% (inactive)
CCC(Sc1ccc2nnc(-c3ccc(F)cc3)n2n1)C(=O)OC (stereo not given),110,90% (inactive),110% (inactive),86.4% (inactive),83% (inactive),45% (inactive),38,83,-7.7% (inactive),2.5% (inactive)
CN(C(=O)c1ccno1)c1nnc(-c2cnccn2)s1,107,102% (inactive),107% (inactive),108% (inactive),103% (inactive),6.98% (inactive),95.9,103,-6.22% (inactive),1.83% (inactive)
COc1cccc(NC(=O)CSc2nnc(-c3cccs3)n2C)c1,98,78.5% (inactive),98% (inactive),116% (inactive),97.5% (inactive),12.2% (inactive),85.3,97.5,-6.08% (inactive),-1.67% (inactive)
CCCOc1cccc(C2/C(=C(/O)c3ccccc3)C(=O)C(=O)N2CCN(C)C)c1 (stereo not given),108,93% (inactive),108% (inactive),99.5% (inactive),91.6% (inactive),2.56% (inactive),89.1,91.6,-6.62% (inactive),1.75% (inactive)
N#Cc1nc(-c2cccs2)oc1NCCc1ccccc1,93.5,86.5% (inactive),93.5% (inactive),84.3% (inactive),102% (inactive),18.3% (inactive),83.4,102,-1.18% (inactive),1.29% (inactive)
CC(=O)c1cccc(NC(=O)c2ccc(NS(C)(=O)=O)cc2)c1,118,80.5% (inactive),118% (inactive),97.7% (inactive),83.6% (inactive),-1.39% (inactive),85,83.6,-3.95% (inactive),1.75% (inactive)
CCn1c(=S)sc2nc(C)sc21,94,100% (inactive),94% (inactive),96.6% (inactive),93.7% (inactive),3.59% (inactive),90.1,93.7,-4.27% (inactive),1.94% (inactive)
CN(CCC#N)C(=O)COC(=O)c1ccc(Cl)c(S(N)(=O)=O)c1,104,97.5% (inactive),104% (inactive),106% (inactive),95.9% (inactive),7.13% (inactive),88.8,95.9,-4.93% (inactive),3.71% (inactive)
CCC(Sc1ncccc1C(=O)O)C(=O)N1CCCC1 (stereo not given),92,93.5% (inactive),92% (inactive),95.5% (inactive),101% (inactive),14% (inactive),87.2,101,2.47% (inactive),-5.9% (inactive)
C=CCc1cc(C(=O)N2CCCCC2)ccc1O,104,100% (inactive),104% (inactive),88% (inactive),92.3% (inactive),-15.2% (inactive),108,92.3,-2.5% (inactive),8.2% (inactive)
CC(C)OC(=O)CSc1nnc(-c2ccc(C(C)(C)C)cc2)n1N,93,108% (inactive),93% (inactive),86.7% (inactive),88.4% (inactive),5.61% (inactive),82.8,88.4,-2.6% (inactive),-12.7% (inactive)
COc1ccc(CN(C(=O)c2cccs2)c2nccs2)cc1OC,74,68.5% (inactive),74% (inactive),90.4% (inactive),94.6% (inactive),-4.98% (inactive),99.6,94.6,-4.46% (inactive),-0.98% (inactive)
COc1cc(C(=O)Nc2cccc(-c3nc4cc(C)ccc4o3)c2)cc(OC)c1OC,95,80% (inactive),95% (inactive),66.8% (inactive),55.7% (inactive),4.43% (inactive),51.3,55.7,-5% (inactive),4.76% (inactive)
